≈ marks a conversion by molar mass, not a printed value.
Experiments:
Bacillus subtilis [1] = test: Antibacterial activity against Bacillus subtilis ATCC 6633 assessed after 24 hrs by serial dilution method; assay type: functional; settings: ATCC 6633, 24 h
Procedure, shortened: (§1)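 Strains were subcultured twice on MHA at 37 °C overnight. Inoculum was diluted from McFarland 0.5 to 10^5 cfu/ml, giving 10^4 cfu/ml in wells. Solvent, medium and organism-only controls were included. Incubated 37 °C, humid chamber, 24 h, in triplicate. MIC = lowest concentration with no macroscopic growth.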

Escherichia coli [2] = test: Antibacterial activity against Escherichia coli isolate assessed after 24 hrs by serial dilution method; assay type: functional; procedure, shortened: as §1
Pseudomonas aeruginosa [3] = test: Antibacterial activity against Pseudomonas aeruginosa ATCC […] assessed after 24 hrs by serial dilution method
Bacillus subtilis [4] = test: Antibacterial activity against drug-resistant Bacillus subtilis assessed after 24 hrs by serial dilution method
Candida albicans [5] = test: Antifungal activity against Candida albicans isolate assessed after 48 hrs by serial dilution method; assay type: functional
Procedure, shortened: (§2)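 Broth microdilution per CLSI M27-A in RPMI-1640 with L-glutamine, MOPS-buffered pH 7, with 2-fold compound dilutions. Yeasts were subcultured twice on SDA at 35 °C for 24–48 h. Inoculum was diluted from McFarland 0.5 to 10^4 cfu/ml, giving 10^3 cfu/ml in wells. Incubated 35 °C, humid chamber, 48 h, in triplicate. MIC = lowest concentration with no macroscopic growth.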

Escherichia coli [6] = test: Antibacterial activity against Escherichia coli ATCC assessed after 24 hrs by serial dilution method
Staphylococcus aureus [7] = test: Antibacterial activity against Staphylococcus aureus ATCC 25923 assessed after 24 hrs by serial dilution method; assay type: functional; settings: ATCC 25923, 24 h; procedure, shortened: as §1
Klebsiella pneumoniae [8] = test: Antibacterial activity against Klebsiella pneumoniae isolate assessed after 24 hrs by serial dilution method; assay type: functional; procedure, shortened: as §1
Candida albicans [9] = test: Antifungal activity against Candida albicans ATCC 10231 assessed after 48 hrs by serial dilution method; assay type: functional; settings: ATCC 10231, 48 h; procedure, shortened: as §2
Staphylococcus aureus [10] = test: Antibacterial activity against drug-resistant Staphylococcus aureus assessed after 24 hrs by serial dilution method
Klebsiella pneumoniae [11] = test: Antibacterial activity against Klebsiella pneumoniae RSHM 574 assessed after 24 hrs by serial dilution method
Pseudomonas aeruginosa [12] = test: Antibacterial activity against Pseudomonas aeruginosa isolate assessed after 24 hrs by serial dilution method; assay type: functional; procedure, shortened: as §1

Nc1ccc(NC(=O)c2ccc(Br)cc2)c(O)c1
MIC (Bacillus subtilis [1]): 62.5 µg/mL (≈ 203 µM)
MIC (Escherichia coli [2]): 250 µg/mL (≈ 814 µM)
MIC (Pseudomonas aeruginosa [3]): 250 µg/mL (≈ 814 µM)
MIC (Bacillus subtilis [4]): 31.2 µg/mL (≈ 102 µM)
MIC (Candida albicans [5]): 125 µg/mL (≈ 407 µM)
MIC (Escherichia coli [6]): 125 µg/mL (≈ 407 µM)
MIC (Staphylococcus aureus [7]): 125 µg/mL (≈ 407 µM)
MIC (Klebsiella pneumoniae [8]): 250 µg/mL (≈ 814 µM)
MIC (Candida albicans [9]): 250 µg/mL (≈ 814 µM)
MIC (Staphylococcus aureus [10]): 7.8 µg/mL (≈ 25.4 µM)
MIC (Klebsiella pneumoniae [11]): 250 µg/mL (≈ 814 µM)
MIC (Pseudomonas aeruginosa [12]): 250 µg/mL (≈ 814 µM)

Nc1ccc(NC(=O)Cc2ccc(F)cc2)c(O)c1
MIC (Bacillus subtilis [1]): 250 µg/mL (≈ 961 µM)
MIC (Escherichia coli [2]): 125 µg/mL (≈ 480 µM)
MIC (Pseudomonas aeruginosa [3]): 125 µg/mL (≈ 480 µM)
MIC (Bacillus subtilis [4]): 62.5 µg/mL (≈ 240 µM)
MIC (Candida albicans [5]): 125 µg/mL (≈ 480 µM)
MIC (Escherichia coli [6]): 62.5 µg/mL (≈ 240 µM)
MIC (Staphylococcus aureus [7]): 125 µg/mL (≈ 480 µM)
MIC (Klebsiella pneumoniae [8]): 125 µg/mL (≈ 480 µM)
MIC (Candida albicans [9]): 125 µg/mL (≈ 480 µM)
MIC (Staphylococcus aureus [10]): 62.5 µg/mL (≈ 240 µM)
MIC (Klebsiella pneumoniae [11]): 125 µg/mL (≈ 480 µM)
MIC (Pseudomonas aeruginosa [12]): 125 µg/mL (≈ 480 µM)

Nc1ccc(NC(=O)c2ccc(F)cc2)c(O)c1
MIC (Bacillus subtilis [1]): 125 µg/mL (≈ 508 µM)
MIC (Escherichia coli [2]): 250 µg/mL (≈ 1020 µM)
MIC (Pseudomonas aeruginosa [3]): 125 µg/mL (≈ 508 µM)
MIC (Bacillus subtilis [4]): 125 µg/mL (≈ 508 µM)
MIC (Candida albicans [5]): 125 µg/mL (≈ 508 µM)
MIC (Escherichia coli [6]): 250 µg/mL (≈ 1020 µM)
MIC (Staphylococcus aureus [7]): 62.5 µg/mL (≈ 254 µM)
MIC (Klebsiella pneumoniae [8]): 250 µg/mL (≈ 1020 µM)
MIC (Candida albicans [9]): 125 µg/mL (≈ 508 µM)
MIC (Staphylococcus aureus [10]): 15.6 µg/mL (≈ 63.4 µM)
MIC (Klebsiella pneumoniae [11]): 125 µg/mL (≈ 508 µM)
MIC (Pseudomonas aeruginosa [12]): 250 µg/mL (≈ 1020 µM)

Cc1ccc(CC(=O)Nc2cc(N)ccc2O)cc1
MIC (Bacillus subtilis [1]): 15.6 µg/mL (≈ 60.9 µM)
MIC (Escherichia coli [2]): 250 µg/mL (≈ 975 µM)
MIC (Candida albicans [5]): 125 µg/mL (≈ 488 µM)
MIC (Staphylococcus aureus [7]): 31.2 µg/mL (≈ 122 µM)
MIC (Klebsiella pneumoniae [8]): 250 µg/mL (≈ 975 µM)
MIC (Candida albicans [9]): 125 µg/mL (≈ 488 µM)
MIC (Pseudomonas aeruginosa [12]): 250 µg/mL (≈ 975 µM)

CCc1ccc(C(=O)Nc2ccc([N+](=O)[O-])cc2O)cc1
MIC (Bacillus subtilis [1]): 250 µg/mL (≈ 873 µM)
MIC (Escherichia coli [2]): 125 µg/mL (≈ 437 µM)
MIC (Pseudomonas aeruginosa [3]): 250 µg/mL (≈ 873 µM)
MIC (Bacillus subtilis [4]): 15.6 µg/mL (≈ 54.5 µM)
MIC (Candida albicans [5]): 125 µg/mL (≈ 437 µM)
MIC (Escherichia coli [6]): 125 µg/mL (≈ 437 µM)
MIC (Staphylococcus aureus [7]): 62.5 µg/mL (≈ 218 µM)
MIC (Klebsiella pneumoniae [8]): 125 µg/mL (≈ 437 µM)
MIC (Candida albicans [9]): 125 µg/mL (≈ 437 µM)
MIC (Staphylococcus aureus [10]): 125 µg/mL (≈ 437 µM)
MIC (Klebsiella pneumoniae [11]): 500 µg/mL (≈ 1750 µM)
MIC (Pseudomonas aeruginosa [12]): 250 µg/mL (≈ 873 µM)

CCc1ccc(C(=O)Nc2cc(N)ccc2O)cc1
MIC (Bacillus subtilis [1]): 62.5 µg/mL (≈ 244 µM)
MIC (Escherichia coli [2]): 125 µg/mL (≈ 488 µM)
MIC (Pseudomonas aeruginosa [3]): 62.5 µg/mL (≈ 244 µM)
MIC (Bacillus subtilis [4]): 31.2 µg/mL (≈ 122 µM)
MIC (Candida albicans [5]): 62.5 µg/mL (≈ 244 µM)
MIC (Escherichia coli [6]): 125 µg/mL (≈ 488 µM)
MIC (Staphylococcus aureus [7]): 15.6 µg/mL (≈ 60.9 µM)
MIC (Klebsiella pneumoniae [8]): 62.5 µg/mL (≈ 244 µM)
MIC (Candida albicans [9]): 62.5 µg/mL (≈ 244 µM)
MIC (Staphylococcus aureus [10]): 15.6 µg/mL (≈ 60.9 µM)
MIC (Klebsiella pneumoniae [11]): 62.5 µg/mL (≈ 244 µM)
MIC (Pseudomonas aeruginosa [12]): 125 µg/mL (≈ 488 µM)

OC(Cn1cncn1)(Cn1cncn1)c1ccc(F)cc1F [FLUCONAZOLE]
MIC (Candida albicans [5]): 512 µg/mL (≈ 1670 µM)
MIC (Candida albicans [9]): 4 µg/mL (≈ 13.1 µM)

CCc1ccc(C(=O)Nc2cc([N+](=O)[O-])ccc2O)cc1
MIC (Bacillus subtilis [1]): 3.9 µg/mL (≈ 13.6 µM)
MIC (Escherichia coli [2]): 250 µg/mL (≈ 873 µM)
MIC (Pseudomonas aeruginosa [3]): 62.5 µg/mL (≈ 218 µM)
MIC (Bacillus subtilis [4]): 31.2 µg/mL (≈ 109 µM)
MIC (Candida albicans [5]): 62.5 µg/mL (≈ 218 µM)
MIC (Escherichia coli [6]): 125 µg/mL (≈ 437 µM)
MIC (Staphylococcus aureus [7]): 7.8 µg/mL (≈ 27.2 µM)
MIC (Klebsiella pneumoniae [8]): 125 µg/mL (≈ 437 µM)
MIC (Candida albicans [9]): 125 µg/mL (≈ 437 µM)
MIC (Staphylococcus aureus [10]): 7.8 µg/mL (≈ 27.2 µM)
MIC (Klebsiella pneumoniae [11]): 250 µg/mL (≈ 873 µM)
MIC (Pseudomonas aeruginosa [12]): 250 µg/mL (≈ 873 µM)

O=C(Cc1ccc(Br)cc1)Nc1ccc([N+](=O)[O-])cc1O
MIC (Bacillus subtilis [1]): 31.2 µg/mL (≈ 89 µM)
MIC (Escherichia coli [2]): 250 µg/mL (≈ 712 µM)
MIC (Pseudomonas aeruginosa [3]): 250 µg/mL (≈ 712 µM)
MIC (Bacillus subtilis [4]): 125 µg/mL (≈ 356 µM)
MIC (Candida albicans [5]): 250 µg/mL (≈ 712 µM)
MIC (Escherichia coli [6]): 125 µg/mL (≈ 356 µM)
MIC (Staphylococcus aureus [7]): 250 µg/mL (≈ 712 µM)
MIC (Klebsiella pneumoniae [8]): 125 µg/mL (≈ 356 µM)
MIC (Candida albicans [9]): 250 µg/mL (≈ 712 µM)
MIC (Staphylococcus aureus [10]): 125 µg/mL (≈ 356 µM)
MIC (Klebsiella pneumoniae [11]): 250 µg/mL (≈ 712 µM)
MIC (Pseudomonas aeruginosa [12]): 250 µg/mL (≈ 712 µM)

O=C(Nc1cc([N+](=O)[O-])ccc1O)c1ccccc1
MIC (Bacillus subtilis [1]): 7.8 µg/mL (≈ 30.2 µM)
MIC (Escherichia coli [2]): 250 µg/mL (≈ 968 µM)
MIC (Pseudomonas aeruginosa [3]): 125 µg/mL (≈ 484 µM)
MIC (Bacillus subtilis [4]): 62.5 µg/mL (≈ 242 µM)
MIC (Candida albicans [5]): 250 µg/mL (≈ 968 µM)
MIC (Escherichia coli [6]): 125 µg/mL (≈ 484 µM)
MIC (Staphylococcus aureus [7]): 31.2 µg/mL (≈ 121 µM)
MIC (Klebsiella pneumoniae [8]): 250 µg/mL (≈ 968 µM)
MIC (Candida albicans [9]): 125 µg/mL (≈ 484 µM)
MIC (Staphylococcus aureus [10]): 15.6 µg/mL (≈ 60.4 µM)
MIC (Klebsiella pneumoniae [11]): 125 µg/mL (≈ 484 µM)
MIC (Pseudomonas aeruginosa [12]): 250 µg/mL (≈ 968 µM)

CCc1ccc(C(=O)Nc2ccc(N)cc2O)cc1
MIC (Bacillus subtilis [1]): 250 µg/mL (≈ 975 µM)
MIC (Escherichia coli [2]): 250 µg/mL (≈ 975 µM)
MIC (Pseudomonas aeruginosa [3]): 250 µg/mL (≈ 975 µM)
MIC (Bacillus subtilis [4]): 31.2 µg/mL (≈ 122 µM)
MIC (Candida albicans [5]): 125 µg/mL (≈ 488 µM)
MIC (Escherichia coli [6]): 125 µg/mL (≈ 488 µM)
MIC (Staphylococcus aureus [7]): 125 µg/mL (≈ 488 µM)
MIC (Klebsiella pneumoniae [8]): 250 µg/mL (≈ 975 µM)
MIC (Candida albicans [9]): 125 µg/mL (≈ 488 µM)
MIC (Staphylococcus aureus [10]): 7.8 µg/mL (≈ 30.4 µM)
MIC (Klebsiella pneumoniae [11]): 125 µg/mL (≈ 488 µM)
MIC (Pseudomonas aeruginosa [12]): 250 µg/mL (≈ 975 µM)
